The term IC50 denotes the concentration needed to halve the response being measured. For orientation: AUC means the area under the concentration-time curve, a measure of exposure. Read a high AUC as more exposure.

Consider one compound from ChEMBL document CHEMBL3098028, “Synthesis and in vitro and in vivo pharmacological evaluation of new 4-aminoquinoline-based compounds” (ACS Med Chem Lett, 2013).

The test system of data set [1] is Liver microsome. The data set is described as follows: Drug metabolism in human liver microsomes assessed as 2-(5-((4-chlorophenyl)(2-(7-chloroquinolin-4-ylamino)ethylamino)methyl)-1H-tetrazol-1-yl)-2-methylpropan-1-ol level at 5 uM after 1 hr by LC-MS/MS analysis. The format is ADME. A general note: Liver microsomes are a subcellular fraction often used to study metabolism.

Data set [2] addresses Cytochrome P450 2E1 (Homo sapiens, UniProt P05181). The data set is described as follows: Inhibition of CYP2E1 in human liver microsomes assessed as chlorzoxazone 6-hydroxylation after 20 mins by LC-MS/MS analysis. The format is ADME.
Data set [3] has as its system Liver microsome. Briefly: Drug metabolism in rat liver microsomes assessed as 2-(5-((4-chlorophenyl)(2-(7-chloroquinolin-4-ylamino)ethylamino)methyl)-1H-tetrazol-1-yl)-2-methylpropan-1-ol level at 5 uM after 1 hr by LC-MS/MS analysis. In kind it is ADME.
Data set [4] in a line: Drug metabolism in hepatocytes (unknown origin) assessed as 2-(5-((4-chlorophenyl)(2-(7-chloroquinolin-4-ylamino)ethylamino)methyl)-1H-tetrazol-1-yl)-2-methylpropan-1-ol level at 5 uM after 6 hrs by LC-MS/MS analysis. The format is ADME, cell-based, Hepatocyte.
Data set [5] has as its target T1, Cytochrome P450 2B6 (Homo sapiens, UniProt P20813).
T1 sequence (P20813 whole entry): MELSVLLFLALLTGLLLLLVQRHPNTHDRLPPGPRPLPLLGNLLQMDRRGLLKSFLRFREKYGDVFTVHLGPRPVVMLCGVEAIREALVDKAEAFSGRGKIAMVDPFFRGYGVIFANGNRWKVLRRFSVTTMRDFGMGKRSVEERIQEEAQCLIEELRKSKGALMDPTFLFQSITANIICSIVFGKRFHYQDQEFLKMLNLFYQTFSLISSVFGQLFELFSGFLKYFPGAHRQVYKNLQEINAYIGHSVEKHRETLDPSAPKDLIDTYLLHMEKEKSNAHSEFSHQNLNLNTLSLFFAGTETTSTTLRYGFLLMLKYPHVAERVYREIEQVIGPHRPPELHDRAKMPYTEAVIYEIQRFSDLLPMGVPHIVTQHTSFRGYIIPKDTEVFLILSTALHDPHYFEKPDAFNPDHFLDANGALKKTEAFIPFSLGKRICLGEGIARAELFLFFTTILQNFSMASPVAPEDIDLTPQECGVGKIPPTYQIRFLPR
Briefly: Inhibition of CYP2B6 in human liver microsomes assessed as bupropion hydroxylation after 20 mins by LC-MS/MS analysis. The format is ADME.

Data set [6] addresses T2, Cytochrome P450 2C8 (Homo sapiens, UniProt P10632).
T2 sequence (P10632 whole entry): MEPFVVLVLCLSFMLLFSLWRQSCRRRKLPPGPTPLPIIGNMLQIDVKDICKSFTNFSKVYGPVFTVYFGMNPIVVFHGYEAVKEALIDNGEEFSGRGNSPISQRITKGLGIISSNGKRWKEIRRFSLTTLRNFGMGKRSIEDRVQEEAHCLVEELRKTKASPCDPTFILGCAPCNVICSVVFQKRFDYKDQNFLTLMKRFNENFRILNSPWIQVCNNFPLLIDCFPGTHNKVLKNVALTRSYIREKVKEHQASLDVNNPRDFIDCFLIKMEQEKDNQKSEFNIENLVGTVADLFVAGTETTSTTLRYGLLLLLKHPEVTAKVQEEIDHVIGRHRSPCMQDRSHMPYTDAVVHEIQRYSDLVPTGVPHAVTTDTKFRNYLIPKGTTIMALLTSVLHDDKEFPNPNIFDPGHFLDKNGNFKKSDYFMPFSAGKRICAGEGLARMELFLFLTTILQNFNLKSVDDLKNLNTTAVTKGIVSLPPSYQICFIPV
Briefly: Inhibition of CYP2C8 in human liver microsomes assessed as paclitaxel 6alpha-hydroxylation after 20 mins by LC-MS/MS analysis. The format is ADME.

In data set [7] the target is Cytochrome P450 2C9 (Homo sapiens, UniProt P11712). The data set is described as follows: Inhibition of CYP2C9 in human liver microsomes assessed as diclofenac 4'-hydroxylation after 20 mins by LC-MS/MS analysis. In kind it is ADME.
The subject of data set [8] is Liver microsome. Briefly: Drug metabolism in human liver microsomes assessed as 4-(2-((1-tert-butyl-1H-tetrazol-5-yl)(4-chlorophenyl)methylamino)ethylamino)-7-chloroquinoline 1-oxide level at 5 uM after 1 hr by LC-MS/MS analysis. The format is ADME.
For data set [9], the target named is T3, Cytochrome P450 1A2 (Homo sapiens, UniProt P05177).
T3 sequence (P05177 whole entry): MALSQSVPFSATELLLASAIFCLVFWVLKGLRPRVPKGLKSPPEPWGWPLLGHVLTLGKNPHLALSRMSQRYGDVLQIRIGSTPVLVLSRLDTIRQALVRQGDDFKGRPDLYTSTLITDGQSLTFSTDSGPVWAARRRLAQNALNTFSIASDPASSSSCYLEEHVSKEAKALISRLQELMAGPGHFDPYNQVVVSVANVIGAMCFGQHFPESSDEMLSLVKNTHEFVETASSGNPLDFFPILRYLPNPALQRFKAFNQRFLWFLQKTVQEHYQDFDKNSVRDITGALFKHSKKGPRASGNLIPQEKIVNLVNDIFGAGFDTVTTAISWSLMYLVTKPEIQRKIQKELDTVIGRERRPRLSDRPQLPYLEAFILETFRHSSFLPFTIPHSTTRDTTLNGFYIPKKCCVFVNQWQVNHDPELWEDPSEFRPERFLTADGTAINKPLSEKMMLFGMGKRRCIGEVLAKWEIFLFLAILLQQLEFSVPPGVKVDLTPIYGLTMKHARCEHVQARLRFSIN
The data set is described as follows: Inhibition of CYP1A2 in human liver microsomes assessed as phenacetin O-deethylation after 20 mins by LC-MS/MS analysis. In kind it is ADME.

Data set [10] has as its system Mus musculus. The data set is described as follows: AUC (0 to infinity) in C57BL/6 mouse at 5 mg/kg, iv. The format is ADME, organism-based, Plasma. Details: dose 5 mg/kg, route intravenous, time infinity; call rule not given here. The conditions noted are these: in vivo. In short, it runs like this:
(§1)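 Healthy male C57/BL6 mice received a single intravenous dose (2.5 or 5.0 mg/kg) or oral dose (20 or 40 mg/kg). Plasma concentrations were followed over time to give AUC0-∞ in min·μmol/L, alongside t1/2, CL, Vd, Vss, Cmax, Tmax and oral bioavailability. Values are means of five animals.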

Data set [11] concerns Plasmodium falciparum. The data set is described as follows: Antiplasmodial activity against chloroquine-resistant Plasmodium falciparum K1 after 24 hrs by [3H]hypoxanthine incorporation assay. The format is functional, organism-based. In short, it runs like this:
(§2)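 Antiplasmodial testing was done at the Swiss Tropical and Public Health Institute. Chloroquine, the reference drug, was tested as its diphosphate salt.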

In data set [12] the test system is CHO. The data set is described as follows: Cytotoxicity against CHO cells. In kind it is cell-based. The conditions noted are these: Cricetulus griseus.
In data set [13] the target is Cytochrome P450 3A4 (Homo sapiens, UniProt P08684). Briefly: Inhibition of CYP3A4 in human liver microsomes assessed as midazolam 1'-hydroxylation and testosterone 6beta-hydroxylation after 20 mins by LC-MS/MS analysis. The format is ADME.
The subject of data set [14] is Plasmodium falciparum. Briefly: Antiplasmodial activity against chloroquine-sensitive Plasmodium falciparum 3D7 after 24 hrs by [3H]hypoxanthine incorporation assay. In kind it is functional, organism-based. In short, it runs like this: as §2
Data set [15] in a line: Kinetic solubility of the compound in phosphate buffered saline at pH 7.4 after 2 hrs by HPLC analysis. The format is physicochemical. Particulars: read-out: Kinetic_solubility.
Data set [16] can be described thus: Drug metabolism in hepatocytes (unknown origin) assessed as 4-(2-((1-tert-butyl-1H-tetrazol-5-yl)(4-chlorophenyl)methylamino)ethylamino)-7-chloroquinoline 1-oxide level at 5 uM after 6 hrs by LC-MS/MS analysis. The format is ADME, cell-based, Hepatocyte.
Data set [17] concerns Mus musculus. Briefly: AUC (0 to infinity) in C57BL/6 mouse at 40 mg/kg, po. The format is ADME, organism-based, Plasma. Details: time infinity, dose 40 mg/kg, route oral. Particulars: in vivo. In short, it runs like this: as §1
Data set [18] can be described thus: Kinetic solubility of the compound in 0.01 M HCl at pH 2 after 2 hrs by HPLC analysis. The format is physicochemical. Particulars: read-out: Kinetic_solubility.

Each structure is given as a SMILES string. Values after ≈ are worked out from the molar mass of the structure shown. Where only a bound is given, the exact number is not on record here.

Cytochrome P450 2C9, sequence (P11712 whole entry): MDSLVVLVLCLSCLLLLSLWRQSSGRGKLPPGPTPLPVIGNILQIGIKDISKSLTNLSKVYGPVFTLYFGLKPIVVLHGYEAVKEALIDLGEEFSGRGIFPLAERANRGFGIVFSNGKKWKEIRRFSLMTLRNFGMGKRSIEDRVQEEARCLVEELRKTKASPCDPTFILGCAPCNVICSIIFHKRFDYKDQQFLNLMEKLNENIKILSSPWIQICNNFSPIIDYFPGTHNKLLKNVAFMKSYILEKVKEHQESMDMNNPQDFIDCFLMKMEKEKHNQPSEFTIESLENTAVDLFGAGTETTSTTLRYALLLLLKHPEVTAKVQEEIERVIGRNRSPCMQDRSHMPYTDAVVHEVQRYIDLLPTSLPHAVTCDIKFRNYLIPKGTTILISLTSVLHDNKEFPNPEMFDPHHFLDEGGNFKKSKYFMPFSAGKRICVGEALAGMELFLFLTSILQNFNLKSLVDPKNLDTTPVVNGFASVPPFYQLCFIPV
Cytochrome P450 3A4, sequence (P08684 whole entry): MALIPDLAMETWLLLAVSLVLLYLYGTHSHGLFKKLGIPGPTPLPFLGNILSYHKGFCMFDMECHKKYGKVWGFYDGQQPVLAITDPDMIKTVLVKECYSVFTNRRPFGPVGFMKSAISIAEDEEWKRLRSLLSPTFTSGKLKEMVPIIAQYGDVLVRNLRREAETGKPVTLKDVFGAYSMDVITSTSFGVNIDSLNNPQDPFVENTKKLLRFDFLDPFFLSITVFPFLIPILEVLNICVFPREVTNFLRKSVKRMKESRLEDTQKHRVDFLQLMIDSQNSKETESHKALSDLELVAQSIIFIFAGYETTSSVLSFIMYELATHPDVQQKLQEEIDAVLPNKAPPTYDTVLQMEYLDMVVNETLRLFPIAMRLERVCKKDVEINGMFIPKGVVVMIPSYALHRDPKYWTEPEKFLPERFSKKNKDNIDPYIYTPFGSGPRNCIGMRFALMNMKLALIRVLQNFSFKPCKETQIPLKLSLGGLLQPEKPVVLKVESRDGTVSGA
Cytochrome P450 2E1, sequence (P05181 whole entry): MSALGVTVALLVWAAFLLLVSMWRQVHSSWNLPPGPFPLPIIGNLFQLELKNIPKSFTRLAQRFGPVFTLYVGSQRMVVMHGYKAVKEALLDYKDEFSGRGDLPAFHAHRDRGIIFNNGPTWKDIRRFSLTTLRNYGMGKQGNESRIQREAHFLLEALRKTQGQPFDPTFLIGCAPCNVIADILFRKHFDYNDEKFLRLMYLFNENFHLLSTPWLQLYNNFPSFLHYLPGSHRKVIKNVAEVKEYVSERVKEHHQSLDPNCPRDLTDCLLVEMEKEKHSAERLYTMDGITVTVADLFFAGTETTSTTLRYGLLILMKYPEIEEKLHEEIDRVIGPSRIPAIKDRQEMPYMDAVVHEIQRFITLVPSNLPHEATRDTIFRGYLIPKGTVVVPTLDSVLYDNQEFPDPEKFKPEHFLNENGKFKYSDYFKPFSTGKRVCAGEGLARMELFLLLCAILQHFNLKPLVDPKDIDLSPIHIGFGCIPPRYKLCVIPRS

Take `CC(C)(C)n1nnnc1C(NCCNc1ccnc2cc(Cl)ccc12)c1ccc(Cl)cc1` (stereo not drawn): the Drug metabolism result in [1], in [3], in [4], in data set [8] and in data set [16] was “Active” each time. The IC50 in data set [2] was > 20 µM; in [5] it was > 20 µM; in data set [6] it was 12.7 µM; in data set [7] it was 8.91 µM; in [9], > 20 µM; in data set [11], 0.001 µM. For the same compound, the IC50 in data set [12] amounted to 97.8 µM; in data set [13], 0.08 µM; in data set [14], 0.002 µM. For the same compound, the area under the curve (AUC) in [10] came out at 221 µmol·min/L; in data set [17], 541 µmol·min/L. Also, the solubility kinetic at 2 h in data set [15] was 6.88 µM (≈ 3.24 µg/mL); in data set [18], > 200 µM.
